Experimental data taken from PMC6543826 (Bioorganic chemistry, 2018).
“And” between values parts separate entries of the source, which are not always exact repeats. Equal values may be shown once. Read-outs that look alike come from different tables or passages of the source.

How the values were obtained:
DU-145 = assay: cells; format: cell-based; conditions: DU-145, 10^−5 M, 48 h
MCF7 = assay: cells; format: cell-based; conditions: MCF7, 10^−5 M, 48 h
ACHN = assay: cells; format: cell-based; conditions: 10^−5 M, 48 h
UO-31 = assay: cells; format: cell-based; conditions: UO-31, 10^−5 M, 48 h
SNB-19 = assay: cells; format: cell-based; conditions: SNB-19, 10^−5 M, 48 h
ERK2 = ERK2 (Rattus norvegicus, UniProt P63086); assay: in vitro radioactive kinase assay, Ets-1 phosphorylation by ERK2; format: biochemical; conditions: for effect of excess Ets-1 (100 μM) on inhibition of ERK2: 5 μM inhibitor, 100 μM vs 10 μM Ets-1, 100 μM ATP
ERK2, sequence (P63086 whole entry): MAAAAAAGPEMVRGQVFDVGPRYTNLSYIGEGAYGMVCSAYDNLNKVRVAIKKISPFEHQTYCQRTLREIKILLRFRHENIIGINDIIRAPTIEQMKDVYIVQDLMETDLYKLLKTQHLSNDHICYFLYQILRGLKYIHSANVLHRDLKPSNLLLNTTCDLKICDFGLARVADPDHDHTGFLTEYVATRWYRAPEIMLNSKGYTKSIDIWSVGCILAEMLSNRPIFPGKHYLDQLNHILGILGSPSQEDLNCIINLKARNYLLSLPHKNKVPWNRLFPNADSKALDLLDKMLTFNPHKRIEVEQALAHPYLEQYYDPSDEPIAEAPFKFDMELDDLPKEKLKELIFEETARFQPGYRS
Summary of the method: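 Activated rat ERK2 (2 nM) was tested with His-Ets-1 (1–138) at 28–30 °C in HEPES pH 7.5 buffer with 11 mM MgCl2, BSA and 5% DMSO. Reactions were started with [γ-32P]ATP (10 or 100 μM).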

EKVX = assay: NCI-60 SRB screen, Non-small cell lung cancer; format: cell-based, human; conditions: 10^−5 M, 48 h
OVCAR-8 = assay: cells; format: cell-based; conditions: OVCAR-8, 10^−5 M, 48 h
NCI-H226 = assay: cells; format: cell-based; conditions: NCI-H226, 10^−5 M, 48 h
SR = assay: cells; format: cell-based; conditions: 10^−5 M, 48 h
OVCAR-3 = assay: cells; format: cell-based; conditions: OVCAR-3, 10^−5 M, 48 h
A498 = assay: NCI-60 SRB screen, Renal cancer; format: cell-based, human; conditions: A498, 10^−5 M, 48 h
SF-268 = assay: cells; format: cell-based; conditions: SF-268, 10^−5 M, 48 h
LOX IMVI = assay: cells; format: cell-based; conditions: 10^−5 M, 48 h
RPMI-8226 = assay: cells; format: cell-based; conditions: RPMI-8226, 10^−5 M, 48 h
SW-620 = assay: cells; format: cell-based; conditions: SW-620, 10^−5 M, 48 h
SF-539 = assay: cells; format: cell-based; conditions: SF-539, 10^−5 M, 48 h
HOP-92 = assay: cells; format: cell-based; conditions: HOP-92, 10^−5 M, 48 h
NCI-H522 = assay: cells; format: cell-based; conditions: NCI-H522, 10^−5 M, 48 h
A549/ATCC = assay: cells; format: cell-based; conditions: A549/ATCC, 10^−5 M, 48 h
SF-295 = assay: cells; format: cell-based; conditions: SF-295, 10^−5 M, 48 h
NCI-H322M = assay: cells; format: cell-based; conditions: 10^−5 M, 48 h
A375 cells = assay: IncuCyte real time proliferation assay; format: cell-based, human; conditions: imaged every 1 h for 90 h
Summary of the method: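 Real-time growth: 2000 A375 cells per well adhered for 24 h, then were treated with a range of test compound doses. Phase images were taken on IncuCyte ZOOM (10× objective) every 1 h for 90 h in total. Growth confluence was estimated from the images and plotted.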

[1] = tested on: cleaved PARP in A375 cells; assay: PARP cleavage western blot; format: cell-based, human; conditions: 12 h exposure
Summary of the method: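 A375 cells (1,000,000 per well) were seeded 24 h, then exposed to several test compound doses for 12 h before lysis in buffer with protease/phosphatase inhibitors. Protein was measured by Bradford. 60 μg lysate was run on 10% SDS-PAGE and blotted to PVDF. Blots were probed for PARP and cleaved PARP, with vinculin as loading control. Done twice.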

[2] = tested on: ERK substrates (p90RSK and ELK) phosphorylation in A375 cells; assay: western blotting of MAPK pathway phosphorylation in A375 cells after EGF; format: cell-based, human
Summary of the method: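 A375 cells (1,000,000 per well) were seeded 24 h, then treated with DMSO or test compound (0.5–25 μM) in serum-free medium for 4 or 12 h. Cells were stimulated with 100 nM EGF for 10–15 min, lysed, and 60 μg lysate was blotted. Probes: phospho-p90RSK (Thr573), RSK, phospho-Elk-1 (Ser383), phospho- and total ERK1/2, phospho-JNK (Thr183/Tyr185). Done twice.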

[3] = tested on: caspase 3/7 in A375 cells; assay: IncuCyte Caspase 3/7 apoptosis assay; format: cell-based, human; conditions: doses of 3.7 and 33.3 μM, after 48 and 72 h
Summary of the method: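 2000 A375 cells per well adhered for 24 h, then received test compound doses plus a constant concentration of IncuCyte Caspase-3/7 reagent. Cells were imaged on IncuCyte ZOOM (10× objective) at set time points, and stained cells were counted. Apoptotic cell number was normalized to percentage area confluence at the final time point.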

[4] = tested on: BRAF-mutant A375 melanoma cells; assay: A375 cell viability, MTS assay; format: cell-based; conditions: Homo sapiens, A-375, 72 h, read-out: A375 Cell Viability IC50
Summary of the method: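 A375 cells were kept in RPMI with 10% heat-inactivated FBS, Glutamax and penicillin/streptomycin at 37 °C in 5% CO2. 2000 cells per well were treated with a range of test compound doses for 72 h. Viability was read by MTS assay. Run in triplicate.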

[5] = ERK2 IC50, 100 μM ATP, 10 μM Ets-1
[6] = ERK2 IC50 at 100 μM ATP /10mM Ets-1, Table 4, 100 μM ATP /10mM Ets-1

Row | SMILES | Growth percent (G%) (DU-145) [%] | Growth percent (G%) (MCF7) [%] | Growth percent (G%) (ACHN) [%] | Growth percent (G%) (UO-31) [%] | Growth percent (G%) (SNB-19) [%] | effect of excess Ets-1 (100 μM) on inhibition of ERK2 (ERK2) | Growth percent (G%) (OVCAR-8) [%] | Growth percent (G%) (NCI-H226) [%] | Growth percent (G%) (SR) [%] | Growth percent (G%) (OVCAR-3) [%] | Growth percent (G%) (SF-268) [%] | Growth percent (G%) (LOX IMVI) [%] | Growth percent (G%) (RPMI-8226) [%] | Growth percent (G%) (SW-620) [%] | Growth percent (G%) (SF-539) [%] | Growth percent (G%) (HOP-92) [%] | Growth percent (G%) (NCI-H522) [%] | Growth percent (G%) (A549/ATCC) [%] | Growth percent (G%) (SF-295) [%] | Growth percent (G%) (NCI-H322M) [%] | further results
1 | O=C1c2ccccc2C(=O)c2c1oc1c2c(=O)[nH]c2ccccc21 [3a, Naphtho[2′,3′:4,5]furo[3,2-c]quinoline-6,7,12(5H)-trione] | 82.02 | 48.82 | 65.70 | 60.44 | 103.72 | did not rescue | 35.61 | 78.47 | 43.80 | −14.81 | 91.30 | 56.12 | 62.72 | 89.23 | 90.30 | 71.42 | 54.81 | 97.18 | 92.71 | 89.28 | IC50 (ERK2; [5]): 10200 ± 1200 nM; IC50 (ERK2; [6]): 10200 ± 1200 nM; Growth percent (G%) (EKVX): 27.35%; Growth percent (G%) (A498): 103.58%
2 | Cn1c(=O)c2c(=O)c3c4c(oc3oc2c2ccccc21)C(=O)c1ccccc1C4=O [5a, 5-Methyl-5H-naphthalen[2″,3″:4′,5′]furo[3′,2′:4′,5,6]pyrano [3,2-c]quinoline-6,7,8,13-tetraone] | 81.38 | 76.73 | 85.7 | 137.02 | 110.38 |  | 100.1 | 88.55 | 92.01 | 98.93 | 101.09 | 95.89 | 100.23 | 103.1 | 93.83 | 99.17 | 78.37 | 85.17 | 101.32 | 91.04 | IC50 (ERK2; read-out: ERK2 IC50, 100 μM ATP, 10 μM Ets-1): 108000 ± 12200 nM; IC50 (ERK2; read-out: ERK2 IC50 at 100 μM ATP /10mM Ets-1, Table 4, 100 μM ATP /10mM Ets-1): > 100000 nM
3 | O=C1C(Cl)=C(c2c(O)c3c(=O)n(-c4ccccc4)c4ccccc4c3oc2=O)C(=O)c2ccccc21 [compound 6, 3-(3-Chloro-1,4-dioxo-1,4-dihydronaphthalen-2-yl)-4-hydroxy-6-phenyl-2H-pyrano[3,2-c]quinoline-2,5(6H)-dione] | 34.21 | 51.60 | 28.55 | 64.18 | 27.87 | did not rescue | 48.24 | 86.30 | 11.44 | 2.15 | 34.32 | 42.99 | 19.65 | 18.61 | −5.45 | 80.01 | 19.42 | 37.73 | 18.38 | 63.53 | A375 real time proliferation (growth confluence), in words (A375 cells): dose-dependent inhibition; level of cleaved PARP in A375 [1]: elevated level; IC50 (ERK2; ERK2 IC50, 10 μM ATP): 90 nM and 86 nM; IC50 (ERK2; [5]): ~160 nM and 160 nM; IC50 (ERK2; [6]): 160 ± 20 nM; phosphorylation of ERK substrates (p90RSK and ELK), in words ([2]; A375, 0.5–25 μM, EGF stimulation): dose-dependent inhibition; concentration enough to inhibit ELK phosphorylation ([2]; A375, 12 h, then EGF 100 nM): 2.5 µM; concentration enough to inhibit p-90RSK phosphorylation ([2]; A375, 12 h, then EGF 100 nM): 10 µM; effect on ERK or MKK½ phosphorylation or the JNK pathway ([2]; A375, EGF stimulation): no effect; caspase 3/7 activity in A375 [3]: activation of caspase 3/7; IC50 [4]: 130 ± 30 nM
